ChEMBL document CHEMBL1151742, “Design, synthesis, and characterization of high-affinity, systemically-active galanin analogues with potent anticonvulsant activities” (J Med Chem, 2008)
Structures can show the parent of a compound that is named as a salt. Active and inactive are the calls of the source. The calls are words filed in the database; no cut-off is given here. Peptide text beside a SMILES is read from it. * marks the point of attachment. Palmitoyl = CCCCCCCCCCCCCCCC(=O)*

Key:
[1] = target: T1, Galanin receptor type 2 (Homo sapiens, UniProt O43603); test: Binding affinity to human GalR2
T1 sequence (O43603 whole entry): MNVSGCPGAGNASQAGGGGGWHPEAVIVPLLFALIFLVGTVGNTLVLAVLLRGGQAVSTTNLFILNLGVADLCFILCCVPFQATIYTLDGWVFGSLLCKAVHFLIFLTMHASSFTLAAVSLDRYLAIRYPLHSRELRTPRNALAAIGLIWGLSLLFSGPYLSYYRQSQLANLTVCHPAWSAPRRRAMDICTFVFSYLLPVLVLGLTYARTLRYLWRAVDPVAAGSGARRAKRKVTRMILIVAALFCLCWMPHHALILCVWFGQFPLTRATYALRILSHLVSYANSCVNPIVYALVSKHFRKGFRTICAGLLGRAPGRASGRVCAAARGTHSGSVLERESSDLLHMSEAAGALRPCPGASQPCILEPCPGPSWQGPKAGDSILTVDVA

[2] = Metabolic stability in rat serum assessed as half life at pH 7.5; format: ADME, cell-free
Outline: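 Peptide (final 20 µM) was incubated in 25% rat serum with 0.1 M Tris-HCl pH 7.5 at 37 °C, serum pre-warmed 10 min. Aliquots taken up to 8 h were quenched with 15% TCA in 40% isopropanol, held 15 min at -20 °C and centrifuged. Intact peptide was measured by reversed-phase HPLC peak area, and half-life was calculated from the disappearance.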

[3] = target: T2, Galanin receptor type 1 (Homo sapiens, UniProt P47211); test: Displacement of europium-labeled galanin from human GalR1 expressed in HEK293 EBNA cells; format: cell-based
T2 sequence (P47211 whole entry): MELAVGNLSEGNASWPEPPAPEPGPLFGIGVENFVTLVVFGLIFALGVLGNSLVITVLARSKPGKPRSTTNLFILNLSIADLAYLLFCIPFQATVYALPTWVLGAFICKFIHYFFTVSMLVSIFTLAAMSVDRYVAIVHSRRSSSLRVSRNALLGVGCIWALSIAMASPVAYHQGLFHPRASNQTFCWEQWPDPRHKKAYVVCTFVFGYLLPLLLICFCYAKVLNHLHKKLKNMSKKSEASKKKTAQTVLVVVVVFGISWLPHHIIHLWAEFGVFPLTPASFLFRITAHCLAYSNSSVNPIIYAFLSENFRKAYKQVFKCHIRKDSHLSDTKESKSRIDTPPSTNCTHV

[4] = target: T1, Galanin receptor type 2; test: Displacement of europium-labeled galanin from human GalR2 expressed in CHO-K1 cells; format: cell-based
[5] = system: Mus musculus; test: Anticonvulsant activity in CF1 mouse assessed as inhibition of 6 Hz corneal stimulation-induced limbic seizures at 4 mg/kg, ip administered 15 mins before 6 Hz corneal stimulation; format: functional, organism-based; parameters: dose 4 mg/kg; conditions: Limbic system
Outline: (§1)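 Each analogue given ip at 4 mg/kg to five groups of CF-1 mice (n = 4 per group), one group per time point. Seizure challenge was 6 Hz corneal stimulation (32 mA for 3 s, corneal electrodes) at 15, 30, 60, 120 or 240 min after dosing. A mouse without a limbic seizure (jaw chomping, vibrissae twitching, forelimb clonus, Straub tail) was counted as protected.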

[6] = system: Mus musculus; test: Anticonvulsant activity in CF1 mouse assessed as inhibition of 6 Hz corneal stimulation-induced limbic seizures at 4 mg/kg, ip administered 120 mins before 6 Hz corneal stimulation; format: functional, organism-based; parameters: dose 4 mg/kg; conditions: Limbic system; outline: as §1
[7] = system: Mus musculus; test: Anticonvulsant activity in CF1 mouse assessed as inhibition of 6 Hz corneal stimulation-induced limbic seizures at 4 mg/kg, ip administered 60 mins before 6 Hz corneal stimulation; format: functional, organism-based; parameters: dose 4 mg/kg; conditions: Limbic system; outline: as §1
[8] = system: Mus musculus; test: Anticonvulsant activity in CF1 mouse assessed as inhibition of 6 Hz corneal stimulation-induced limbic seizures at 4 mg/kg, ip administered 240 mins before 6 Hz corneal stimulation; format: functional, organism-based; parameters: dose 4 mg/kg; conditions: Limbic system; outline: as §1

Question: For COC(=O)[C@H](CCCCN)NC(=O)[C@]1(C)NC(=O)c2nc(oc2C)[C@](C)(C(=O)NC2c3ccccc3-c3ccccc32)NC(=O)c2nc(oc2C)[C@](C)(C(=O)NCC2CCCCC2)NC(=O)c2nc1oc2C [GALMIC TFA], which Kd [1] is on record?
Answer: Its Kd is > 100000 nM.

Question: Which half-life [2] does the source give for CCCCCCCCCCCCCCCC(=O)NCCCC[C@H](NC(=O)[C@@H]1CCCN1C(=O)CNC(=O)[C@H](CC(C)C)NC(=O)[C@H](CC(C)C)NC(=O)[C@H](Cc1ccc(O)cc1)NC(=O)CNC(=O)[C@H](C)NC(=O)[C@H](CO)NC(=O)[C@H](CC(N)=O)NC(=O)[C@H](CC(C)C)NC(=O)[C@@H](NC(=O)[C@H](Cc1c[nH]c2ccccc12)NC(=O)CNC)[C@@H](C)O)C(=O)N[C@@H](CCCCN)C(=O)N[C@@H](CCCCN)C(=O)N[C@@H](CCCCN)C(N)=O here?
Answer: Its half-life is > 10 h.

Question: What about the Ki [3] of the same compound?
Answer: Its Ki is 25.5 nM.

Question: And the Ki [4]?
Answer: The Ki was 108 nM.

Question: And the Activity [5]?
Answer: Its Activity is “inactive”.

Question: What about the Activity [6] of the same compound?
Answer: The Activity was “inactive”.

Question: For CCCCCCCCCCCCCCCC(=O)NCCCC[C@H](NC(=O)[C@@H](CCCCN)NC(=O)[C@@H](CCCCN)NC(=O)[C@@H]1CCCN1C(=O)CNC(=O)[C@H](CC(C)C)NC(=O)[C@H](CC(C)C)NC(=O)[C@H](Cc1ccc(O)cc1)NC(=O)CNC(=O)[C@H](C)NC(=O)[C@H](CO)NC(=O)[C@H](CC(N)=O)NC(=O)[C@H](CC(C)C)NC(=O)[C@@H](NC(=O)[C@H](Cc1c[nH]c2ccccc12)NC(=O)CNC)[C@@H](C)O)C(=O)N[C@H](CCCCN)C(N)=O, which half-life [2] is on record?
Answer: Its half-life is > 10 h.

Question: What about the Ki [3] of the same compound?
Answer: The Ki was 0.9 nM.

Question: With CCCCCCCCCCCCCCCC(=O)NCCCC[C@H](NC(=O)[C@H](CCCCN)NC(=O)[C@@H]1CCCN1C(=O)CNC(=O)[C@H](CC(C)C)NC(=O)[C@H](CC(C)C)NC(=O)[C@H](Cc1ccc(O)cc1)NC(=O)CNC(=O)[C@H](C)NC(=O)[C@H](CO)NC(=O)[C@H](CC(N)=O)NC(=O)[C@H](CC(C)C)NC(=O)[C@@H](NC(=O)[C@H](Cc1c[nH]c2ccccc12)NC(=O)CNC)[C@@H](C)O)C(=O)N[C@@H](CCCCN)C(=O)N[C@@H](CCCCN)C(N)=O as the compound, how does the half-life [2] read?
Answer: Its half-life is 8.6 h.

Question: And the Ki [3]?
Answer: Its Ki is 6 nM.

Question: What about the Ki [4] of the same compound?
Answer: Its Ki is 28 nM.

Question: And the Activity [7]?
Answer: The Activity was “inactive”.

Question: And the Activity [6]?
Answer: The Activity was “inactive”.

Question: What about the Activity [8] of the same compound?
Answer: The Activity was “inactive”.

Question: Which results are given for CCCCCCCCCCCCCCCC(=O)NCCCC[C@H](NC(=O)[C@H](CCCCN)NC(=O)[C@H](CCCCN)NC(=O)[C@@H]1CCCN1C(=O)CNC(=O)[C@H](CC(C)C)NC(=O)[C@H](CC(C)C)NC(=O)[C@H](Cc1ccc(O)cc1)NC(=O)CNC(=O)[C@H](C)NC(=O)[C@H](CO)NC(=O)[C@H](CC(N)=O)NC(=O)[C@H](CC(C)C)NC(=O)[C@@H](NC(=O)[C@@H](N)Cc1c[nH]c2ccccc12)[C@@H](C)O)C(=O)N[C@@H](CCCCN)C(N)=O (H-WTLNSAGYLLGPKKK(Palmitoyl)K-NH2)?
Answer: half-life [2]: > 10 h; Ki [3]: 387 nM; Ki [4]: 48 nM; Activity [8]: inactive

Question: With CCCCCCCCCCCCCCCC(=O)NCCCC[C@H](NC(=O)[C@H](CCCNC(=N)N)NC(=O)[C@H](CCCNC(=N)N)NC(=O)[C@@H]1CCCN1C(=O)CNC(=O)[C@H](CC(C)C)NC(=O)[C@H](CC(C)C)NC(=O)[C@H](Cc1ccc(O)cc1)NC(=O)CNC(=O)[C@H](C)NC(=O)[C@H](CO)NC(=O)[C@H](CC(N)=O)NC(=O)[C@H](CC(C)C)NC(=O)[C@@H](NC(=O)[C@H](Cc1c[nH]c2ccccc12)NC(=O)CNC)[C@@H](C)O)C(=O)N[C@@H](CCCNC(=N)N)C(N)=O as the compound, how does the Activity [7] read?
Answer: Its Activity is “Active”.

Question: And the Activity [8]?
Answer: Its Activity is “inactive”.

Question: With CCCCCCCCCCCCCCCC(=O)NCCCC[C@H](NC(=O)[C@H](CCCCN)NC(=O)[C@H](CCCCN)NC(=O)CNC(=O)[C@H](CC(C)C)NC(=O)[C@H](CC(C)C)NC(=O)[C@H](Cc1ccc(O)cc1)NC(=O)CNC(=O)[C@H](C)NC(=O)[C@H](CO)NC(=O)[C@H](CC(N)=O)NC(=O)[C@H](CC(C)C)NC(=O)[C@@H](NC(=O)[C@H](Cc1c[nH]c2ccccc12)NC(=O)CNC)[C@@H](C)O)C(=O)N[C@@H](CCCCN)C(N)=O as the compound, how does the half-life [2] read?
Answer: Its half-life is 5.6 h.

Question: And the Ki [3]?
Answer: The Ki was 25.5 nM.

Question: What about the Ki [4] of the same compound?
Answer: Its Ki is 75 nM.

Question: And the Activity [6]?
Answer: Its Activity is “inactive”.

Question: What about the Activity [8] of the same compound?
Answer: Its Activity is “inactive”.

Question: With CCCCCCCCCCCCCCCC(=O)NCCCC[C@H](NC(=O)[C@H](CCCCN)NC(=O)[C@H](CCCCN)NC(=O)[C@@H]1CCCN1C(=O)CNC(=O)[C@H](CC(C)C)NC(=O)[C@H](CC(C)C)NC(=O)[C@H](Cc1ccc(O)cc1)NC(=O)CNC(=O)[C@H](C)NC(=O)[C@H](CO)NC(=O)[C@H](CC(N)=O)NC(=O)[C@H](CC(C)C)NC(=O)[C@@H](NC(=O)[C@H](Cc1c[nH]c2ccccc12)NC(=O)CCCCCN)[C@@H](C)O)C(=O)N[C@@H](CCCCN)C(N)=O as the compound, how does the half-life [2] read?
Answer: The half-life was > 10 h.

Question: And the Ki [3]?
Answer: The Ki was 21.5 nM.

Question: What about the Ki [4] of the same compound?
Answer: Its Ki is 51 nM.

Question: What about the Activity [5] of the same compound?
Answer: The Activity was “Active”.
